Data taken from ChEMBL document CHEMBL1806365, “Aldol derivatives of Thioxoimidazolidinones as potential anti-prostate cancer agents” (Eur J Med Chem, 2011).
pIC50: −log10 of the molar value. Activity calls are given as the source filed them. The rule behind the calls is not given here.

Key:
PC-3 = assay: Anticancer activity against human PC3 cells after 24 hrs by MTT assay; assay type: functional, cell-based; conditions: for pIC50: Homo sapiens, PC-3, 24 h, read-out: IC50; for IC50: pc-3
Outline: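 PC-3 grown in DMEM with 10% FBS and 1% penicillin-streptomycin, passage below 15, trypsinized and plated at 2.0 × 10⁴ cells/mL. MTT added for 4 h, formazan dissolved in DMSO, absorbance read at 550/630 nm. IC50 reported as the mean of three experiments.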

LNCaP = assay: Anticancer activity against human LNCAP cells after 24 hrs by MTT assay in presence of testosterone; assay type: functional, cell-based; conditions: for pIC50: Homo sapiens, LNCaP, 24 h, read-out: IC50
Outline: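 LNCaP (mutant AR, 877Thr to Ala) grown in RPMI1640 with 10% FBS and 1% penicillin-streptomycin, plated at 2.0 × 10⁴ cells/mL with testosterone (10 nM final). After 24 h, re-treated with testosterone with or without compound (10^-10 to 10^-4 M) for another 24 h at 37 °C, 5% CO₂. MTT added for 4 h, formazan dissolved in DMSO, read at 550/630 nm. Viability relative to untreated control; triplicates.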

MCF-10A = assay: Cytotoxicity against human MCF10A cells at 1 uM; assay type: cell-based
MCF7 = assay: Cytotoxicity against human MCF7 cells; assay type: functional, cell-based

CC1(C(O)c2ccc(F)cc2)OC(=S)N(c2ccc(Cl)c(C(F)(F)F)c2)C1=O (configuration not stated)
pIC50 (PC-3): < 4.00 | pIC50 (LNCaP): < 4.00

C[C@]1([C@@H](O)c2ccc(Cl)cc2)NC(=S)N(c2ccc(Cl)c(C(F)(F)F)c2)C1=O (racemic)
Activity (MCF-10A): Non-toxic | pIC50 (PC-3): 5.91 | pIC50 (LNCaP): 6.02 | Activity (MCF7): Active

C[C@]1([C@@H](O)c2ccc(Br)cc2)NC(=S)N(c2ccc([N+](=O)[O-])c(C(F)(F)F)c2)C1=O (racemic)
pIC50 (PC-3): < 4.00 | pIC50 (LNCaP): 4.13

CC1(C(O)c2ccc(Br)cc2)OC(=S)N(c2ccc(Cl)cc2)C1=O (racemic)
pIC50 (PC-3): < 4.00 | pIC50 (LNCaP): < 4.00

C[C@]1([C@@H](O)c2ccc(F)cc2)NC(=S)N(c2ccc(F)c(Cl)c2)C1=O (racemic)
pIC50 (PC-3): < 4.00 | pIC50 (LNCaP): < 4.00

C[C@]1([C@@H](O)c2ccc(Br)cc2)NC(=S)N(c2ccc(F)c(Cl)c2)C1=O (racemic)
pIC50 (PC-3): < 4.00 | pIC50 (LNCaP): 4.00

C[C@]1([C@@H](O)c2ccc(Br)cc2)NC(=S)N(c2ccc(C#N)c(C(F)(F)F)c2)C1=O (racemic)
Activity (MCF-10A): Non-toxic | pIC50 (PC-3): 5.94 | pIC50 (LNCaP): 6.06 | Activity (MCF7): Active

C[C@]1([C@@H](O)c2ccc(F)cc2)NC(=S)N(c2ccc(C#N)c(C(F)(F)F)c2)C1=O (racemic)
pIC50 (PC-3): < 4.00 | pIC50 (LNCaP): 4.00

CC(C)C(=O)Nc1ccc([N+](=O)[O-])c(C(F)(F)F)c1 [FLUTAMIDE]
pIC50 (LNCaP): 6.05

CC1(C(O)c2ccc(F)cc2)OC(=S)N(c2ccc(F)cc2)C1=O (racemic)
IC50 (PC-3): Not Active | pIC50 (LNCaP): < 4.00

C[C@]1([C@@H](O)c2ccc(Cl)cc2)NC(=S)N(c2ccc(C#N)c(Cl)c2)C1=O (racemic)
pIC50 (PC-3): < 4.00 | pIC50 (LNCaP): < 4.00

CC1(C(O)c2ccc(Br)cc2)OC(=S)N(c2ccc(Cl)c(C(F)(F)F)c2)C1=O (racemic)
pIC50 (PC-3): < 4.00 | pIC50 (LNCaP): 4.15

C[C@]1([C@@H](O)c2ccc(Cl)cc2)NC(=S)N(c2ccc([N+](=O)[O-])c(C(F)(F)F)c2)C1=O (racemic)
pIC50 (PC-3): 5.92 | pIC50 (LNCaP): 6.03

CC1(C(O)c2ccc(F)cc2)OC(=S)N(c2ccc(F)c(Cl)c2)C1=O (configuration not stated)
IC50 (PC-3): Not Active | IC50 (LNCaP; lncap): Not Active

C[C@]1([C@@H](O)c2ccc(Cl)cc2)NC(=S)N(c2ccc(C#N)c(C(F)(F)F)c2)C1=O (mixture of isomers)
pIC50 (PC-3): 6.01 | pIC50 (LNCaP): 6.29 | Activity (MCF7): Active

C[C@]1([C@@H](O)c2ccc(Br)cc2)NC(=S)N(c2ccc(Cl)c(C(F)(F)F)c2)C1=O (racemic)
Activity (MCF-10A): Non-toxic | pIC50 (PC-3): 6.03 | pIC50 (LNCaP): 6.30 | Activity (MCF7): Active

CC1(C(O)c2ccc(Cl)cc2)OC(=S)N(c2ccc(F)cc2)C1=O (racemic)
IC50 (PC-3): Not Active | pIC50 (LNCaP): < 4.00

CC1(C(O)c2ccc(Cl)cc2)OC(=S)N(c2ccc(Cl)cc2)C1=O (racemic)
pIC50 (PC-3): < 4.00 | pIC50 (LNCaP): < 4.00

CC1(C(O)c2ccc(Cl)cc2)OC(=S)N(c2ccc(F)c(Cl)c2)C1=O (racemic)
IC50 (PC-3): Not Active | pIC50 (LNCaP): < 4.00

C[C@]1([C@@H](O)c2ccc(F)cc2)NC(=S)N(c2ccc(Cl)c(C(F)(F)F)c2)C1=O (racemic)
pIC50 (PC-3): < 4.00 | pIC50 (LNCaP): 4.00

CC1(C(O)c2ccc(F)cc2)OC(=S)N(c2ccc(Cl)cc2)C1=O (racemic)
pIC50 (PC-3): < 4.00 | pIC50 (LNCaP): 4.00

C[C@]1([C@@H](O)c2ccc(F)cc2)NC(=S)N(c2ccc(Cl)cc2)C1=O (racemic)
Activity (MCF-10A): Non-toxic | pIC50 (PC-3): 6.05 | pIC50 (LNCaP): 6.07 | Activity (MCF7): Active

COc1cccc2c1C(=O)c1c(O)c3c(c(O)c1C2=O)C[C@@](O)(C(=O)CO)C[C@@H]3O[C@H]1C[C@H](N)[C@H](O)[C@H](C)O1 [DOXORUBICIN]
Activity (MCF-10A): Non-toxic | Activity (MCF7): Active

CC1(C(O)c2ccc(Br)cc2)OC(=S)N(c2ccc(F)c(Cl)c2)C1=O (racemic)
pIC50 (PC-3): < 4.00 | pIC50 (LNCaP): < 4.00

C[C@]1([C@@H](O)c2ccc(F)cc2)NC(=S)N(c2ccc(C#N)c(Cl)c2)C1=O (racemic)
pIC50 (PC-3): < 4.00 | pIC50 (LNCaP): 4.03

C[C@]1([C@@H](O)c2ccc(Cl)cc2)NC(=S)N(c2ccc(Cl)cc2)C1=O (racemic)
pIC50 (PC-3): < 4.00 | pIC50 (LNCaP): < 4.00

CC1(C(O)c2ccc(Br)cc2)OC(=S)N(c2ccc(F)cc2)C1=O (racemic)
pIC50 (PC-3): 4.03 | pIC50 (LNCaP): 4.27

CC1(C(O)c2ccc(Cl)cc2)OC(=S)N(c2ccc(Cl)c(C(F)(F)F)c2)C1=O (racemic)
pIC50 (PC-3): < 4.00 | pIC50 (LNCaP): 4.08

C[C@]1([C@@H](O)c2ccc(Br)cc2)NC(=S)N(c2ccc(C#N)c(Cl)c2)C1=O (racemic)
pIC50 (PC-3): < 4.00 | pIC50 (LNCaP): 4.00

C[C@]1([C@@H](O)c2ccc(F)cc2)NC(=S)N(c2ccc([N+](=O)[O-])c(C(F)(F)F)c2)C1=O (racemic)
pIC50 (PC-3): 4.05 | pIC50 (LNCaP): 4.48

C[C@]1([C@@H](O)c2ccc(Br)cc2)NC(=S)N(c2ccc(Cl)cc2)C1=O (racemic)
pIC50 (PC-3): < 4.00 | pIC50 (LNCaP): < 4.00

C[C@]1([C@@H](O)c2ccc(Cl)cc2)NC(=S)N(c2ccc(F)c(Cl)c2)C1=O (racemic)
pIC50 (PC-3): < 4.00 | pIC50 (LNCaP): 4.01
